Measured values published in ChEMBL document CHEMBL1153746, “Mansouramycins A-D, cytotoxic isoquinolinequinones from a marine streptomycete” (J Nat Prod, 2009).

Key:
Type in all cases: functional, cell-based
[1] = Cytotoxicity against human 1218L cells after 4 days by propidium iodide assay; conditions: 96 h
Summary of the method: (§1)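 Monolayer cell proliferation assay across a panel of up to 36 human tumour lines covering 14 solid tumour types. Lines came either from patient tumours grown as subcutaneous xenografts in NMRI nu/nu mice or from culture collections (ATCC, NCI, DSMZ). Potency is given as IC50.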

[2] = Cytotoxicity against human BXF T24 cells after 4 days by propidium iodide assay; conditions: T-24, 96 h; summary of the method: as §1
[3] = Cytotoxicity against human 498NL cells after 4 days by propidium iodide assay; conditions: 96 h; summary of the method: as §1
[4] = tested on: SF-268; assay: Cytotoxicity against human SF268 cells after 4 days by propidium iodide assay; conditions: SF-268, 96 h; summary of the method: as §1
[5] = tested on: HCT-116; assay: Cytotoxicity against human HCT116 cells after 4 days by propidium iodide assay; conditions: HCT-116, 96 h; summary of the method: as §1
[6] = tested on: HT-29; assay: Cytotoxicity against human HT-29 cells after 4 days by propidium iodide assay; conditions: HT-29, 96 h; summary of the method: as §1
[7] = Cytotoxicity against human GXF251L cells after 4 days by propidium iodide assay; conditions: GXF 251L, 96 h; summary of the method: as §1
[8] = Cytotoxicity against human 536L cells after 4 days by propidium iodide assay; conditions: 96 h; summary of the method: as §1
[9] = Cytotoxicity against human 1121L cells after 4 days by propidium iodide assay; conditions: 96 h; summary of the method: as §1
[10] = Cytotoxicity against human 289L cells after 4 days by propidium iodide assay; conditions: 96 h; summary of the method: as §1
[11] = Cytotoxicity against human 526L cells after 4 days by propidium iodide assay; conditions: 96 h; summary of the method: as §1
[12] = Cytotoxicity against human LXFL 529L cells after 4 days by propidium iodide assay; conditions: 96 h; summary of the method: as §1
[13] = Cytotoxicity against human 629L cells after 4 days by propidium iodide assay; conditions: 96 h; summary of the method: as §1
[14] = tested on: NCI-H460; assay: Cytotoxicity against human H460 cells after 4 days by propidium iodide assay; conditions: NCI-H460, 96 h; summary of the method: as §1
[15] = Cytotoxicity against human MAXF 401NL cells after 4 days by propidium iodide assay; conditions: 96 h; summary of the method: as §1
[16] = tested on: MCF7; assay: Cytotoxicity against human MCF7 cells after 4 days by propidium iodide assay; conditions: MCF7, 96 h; summary of the method: as §1
[17] = Cytotoxicity against human 276L cells after 4 days by propidium iodide assay; conditions: 96 h; summary of the method: as §1
[18] = Cytotoxicity against human 394NL cells after 4 days by propidium iodide assay; conditions: 96 h; summary of the method: as §1
[19] = Cytotoxicity against human MEXF 462NL cells after 4 days by propidium iodide assay; conditions: 96 h; summary of the method: as §1
[20] = Cytotoxicity against human 514L cells after 4 days by propidium iodide assay; conditions: 96 h; summary of the method: as §1
[21] = Cytotoxicity against human 520L cells after 4 days by propidium iodide assay; conditions: 96 h, in the assay text read “MTT assay” for “propidium iodide assay”; summary of the method: as §1
[22] = Cytotoxicity against human 1619L cells after 4 days by propidium iodide assay; conditions: 96 h, in the assay text read “MTT assay” for “propidium iodide assay”; summary of the method: as §1
[23] = Cytotoxicity against human 899L cells after 4 days by propidium iodide assay; conditions: 96 h; summary of the method: as §1
[24] = tested on: OVCAR-3; assay: Cytotoxicity against human OVCAR-3 cells after 4 days by propidium iodide assay; conditions: OVCAR-3, 96 h; summary of the method: as §1
[25] = Cytotoxicity against human 1657L cells after 4 days by propidium iodide assay; conditions: 96 h; summary of the method: as §1
[26] = tested on: PANC-1; assay: Cytotoxicity against human PANC1 cells after 4 days by propidium iodide assay; conditions: PANC-1, 96 h; summary of the method: as §1
[27] = tested on: CWR22R; assay: Cytotoxicity against human 22Rv1 cells after 4 days by propidium iodide assay; conditions: 22Rv1, 96 h; summary of the method: as §1
[28] = tested on: DU-145; assay: Cytotoxicity against human DU145 cells after 4 days by propidium iodide assay; conditions: DU-145, 96 h; summary of the method: as §1
[29] = tested on: LNCaP; assay: Cytotoxicity against human LNCAP cells after 4 days by propidium iodide assay; conditions: 96 h; summary of the method: as §1
[30] = Cytotoxicity against human PC3M cells after 4 days by propidium iodide assay; conditions: PC-3M, 96 h; summary of the method: as §1
[31] = Cytotoxicity against human 1752L cells after 4 days by propidium iodide assay; conditions: 96 h; summary of the method: as §1
[32] = Cytotoxicity against human 1781L cells after 4 days by propidium iodide assay; conditions: 96 h; summary of the method: as §1
[33] = Cytotoxicity against human 393NL cells after 4 days by propidium iodide assay; conditions: 96 h; summary of the method: as §1
[34] = Cytotoxicity against human RXF 486L cells after 4 days by propidium iodide assay; conditions: 96 h; summary of the method: as §1
[35] = Cytotoxicity against human RXF 944L cells after 4 days by propidium iodide assay; conditions: 96 h; summary of the method: as §1
[36] = Cytotoxicity against human UXF 1138L cells after 4 days by propidium iodide assay; conditions: 96 h; summary of the method: as §1
[37] = Cytotoxicity against human 1218 cells after 7 to 20 days by clonogenic assay
Summary of the method: (§2)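 Colony formation assay for clonogenicity. Cell suspensions were prepared from patient-derived human tumour xenografts, kept by serial subcutaneous passage in NMRI nu/nu mice. Cells were embedded and incubated in culture medium containing soft agar. Potency is given as IC50.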

[38] = Cytotoxicity against human 243 cells after 7 to 20 days by clonogenic assay; summary of the method: as §2
[39] = Cytotoxicity against human 575 cells after 7 to 20 days by clonogenic assay; summary of the method: as §2
[40] = Cytotoxicity against human LXFA 526 cells after 7 to 20 days by clonogenic assay; summary of the method: as §2
[41] = Cytotoxicity against human LXFA 629L cells after 7 to 20 days by clonogenic assay; summary of the method: as §2
[42] = Cytotoxicity against human 1322 cells after 7 to 20 days by clonogenic assay; summary of the method: as §2
[43] = Cytotoxicity against human 401 cells after 7 to 20 days by clonogenic assay; summary of the method: as §2
[44] = Cytotoxicity against human 276 cells after 7 to 20 days by clonogenic assay; summary of the method: as §2
[45] = Cytotoxicity against human 514 cells after 7 to 20 days by clonogenic assay; summary of the method: as §2
[46] = Cytotoxicity against human 899 cells after 7 to 20 days by clonogenic assay; summary of the method: as §2
[47] = Cytotoxicity against human RXF631 cells after 7 to 20 days by clonogenic assay; conditions: RXF 631; summary of the method: as §2
[48] = Cytotoxicity against human NSB005 cells after 7 to 20 days by clonogenic assay
Summary of the method: (§3)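 Colony formation assay on hematopoietic stem cells from cord blood, used as nonmalignant tissue. Cells were embedded and incubated in culture medium containing methyl cellulose. Potency is given as IC50.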

[49] = Cytotoxicity against human NSB008 cells after 7 to 20 days by clonogenic assay; summary of the method: as §3
[50] = in the assay text read “MTT assay” for “propidium iodide assay”

CNC1=CC(=O)c2cc(C)ncc2C1=O
IC50 [1]: 10.3 µM | IC50 [2]: 0.61 µM | IC50 [3]: 5.21 µM | IC50 [4]: 1.8 µM | IC50 [5]: 3.62 µM | IC50 [6]: 1.98 µM | IC50 [7]: 3.6 µM | IC50 [8]: 0.38 µM | IC50 [9]: 6.56 µM | IC50 [10]: 3.04 µM | IC50 [11]: 10.6 µM | IC50 [12]: 4.88 µM | IC50 [13]: 1.18 µM | IC50 [14]: 3.92 µM | IC50 [15]: 17.3 µM | IC50 [16]: 1.11 µM | IC50 [17]: 0.35 µM | IC50 [18]: 5.72 µM | IC50 [19]: 19 µM | IC50 [20]: 2.02 µM | IC50 [21]: 0.24 µM | IC50 [22]: 4.01 µM | IC50 [23, 50]: 6.6 µM | IC50 [24, 50]: 7.64 µM | IC50 [25, 50]: 4.93 µM | IC50 [26]: 3.83 µM | IC50 [27]: 4.69 µM | IC50 [28]: 0.34 µM | IC50 [29]: 6.36 µM | IC50 [30]: 6.04 µM | IC50 [31]: 6.02 µM | IC50 [32]: 9.89 µM | IC50 [33]: 4.16 µM | IC50 [34]: 50.6 µM | IC50 [35]: 5.43 µM | IC50 [36, 50]: 2.23 µM | IC50 [37]: 4.34 µM | IC50 [38]: 10.3 µM | IC50 [39]: 8.35 µM | IC50 [40]: 4.31 µM | IC50 [41]: 1.63 µM | IC50 [42]: 8.35 µM | IC50 [43]: 3.89 µM | IC50 [44]: 0.33 µM | IC50 [45]: 0.05 µM | IC50 [46]: 5.35 µM | IC50 [47]: 7.81 µM | IC50 [48]: 4.58 µM | IC50 [49]: 4.53 µM

CNC1=C(Cl)C(=O)c2cc(C)ncc2C1=O
IC50 [1]: 1.38 µM | IC50 [3]: 1.34 µM | IC50 [7]: 1.75 µM | IC50 [10]: 5.96 µM | IC50 [12]: 1.54 µM | IC50 [13]: 1.23 µM | IC50 [15]: 3.55 µM | IC50 [17]: 0.36 µM | IC50 [19]: 5.64 µM | IC50 [23]: 13.9 µM | IC50 [24]: 2 µM | IC50 [25]: 1.81 µM | IC50 [27]: 5.67 µM | IC50 [30]: 3.23 µM | IC50 [31]: 5.19 µM | IC50 [33]: 1.57 µM | IC50 [34]: 17.9 µM | IC50 [36]: 1.68 µM
